Reference: ChEMBL document CHEMBL1151848, “Aryl nucleoside H-phosphonates. Part 16: synthesis and anti-HIV-1 activity of di-aryl nucleoside phosphotriesters” (Bioorg Med Chem, 2009)

Columns and labels:
[1] = test system: Human immunodeficiency virus 1; test: Antiviral activity against HIV1 3B infected in human MT4 cells assessed as protection from virus-induced cytopathogenicity after 4 days by MTT assay; type: functional, organism-based; conditions: Human immunodeficiency virus 1, 3B, MT4, 96 h
Procedure, shortened: (§1)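 MT-4 cells, acutely infected at m.o.i. 0.01, were used to read inhibition of HIV-1-induced cytopathogenicity. Compounds were made as 100 mM DMSO stocks and diluted in culture medium. Viability was read by MTT. EC50 is the concentration giving 50% protection, as the mean (+SD) of three independent determinations.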

[2] = Cytotoxicity against human MT4 cells after 96 hrs by MTT assay; type: cell-based
Procedure, shortened: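 Exponentially growing mock-infected MT-4 cells were seeded at 1 × 10⁵ cells/ml in RPMI-1640 with 10% FCS, penicillin G and streptomycin. They were incubated with serial compound dilutions at 37 °C in humidified 5% CO₂, and viability was read by MTT after 96 h. CC50 is the concentration reducing viability by 50%, as the mean of three independent determinations.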

[3] = Selectivity index, ratio of CC50 for human MT4 cells to EC50 for HIV1 3B; type: toxicity, cell-based; conditions: read-out: Ratio CC50/EC50
[4] = Chemical stability assessed as chemical hydrolysis half life in RPMI-1640 culture medium by HPLC analysis; type: physicochemical
Procedure, shortened: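 Chemical hydrolysis of the compounds was followed in RPMI-1640 medium alone.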

[5] = test system: Human immunodeficiency virus 1; test: Antiviral activity against non-nucleoside reverse transcriptase inhibitor-resistant HIV1 bearing reverse transcriptase A17 (K103N, Y181C) mutation infected in human MT4 cells assessed as protection from virus-induced cytopathogenicity after 4 days by MTT assay; type: functional, organism-based; conditions: Human immunodeficiency virus 1, MT4, 96 h; procedure, shortened: as §1
[6] = test system: Human immunodeficiency virus 1; test: Antiviral activity against azidothymidine-resistant HIV1 infected in human MT4 cells assessed as protection from virus-induced cytopathogenicity after 4 days by MTT assay; type: functional, organism-based; conditions: Human immunodeficiency virus 1, MT4, 96 h; procedure, shortened: as §1
[7] = test system: Human immunodeficiency virus 1; test: Antiviral activity against MDR1-resistant HIV1 infected in human MT4 cells assessed as protection from virus-induced cytopathogenicity after 4 days by MTT assay; type: functional, organism-based; conditions: Human immunodeficiency virus 1, MT4, 96 h; procedure, shortened: as §1
[8] = test system: Human immunodeficiency virus 1; test: Antiviral activity against efavirenz-resistant HIV1 infected in human MT4 cells assessed as protection from virus-induced cytopathogenicity after 4 days by MTT assay; type: functional, organism-based; conditions: Human immunodeficiency virus 1, MT4, 96 h; procedure, shortened: as §1
[9] = test system: Human immunodeficiency virus 1; test: Antiviral activity against non-nucleoside reverse transcriptase inhibitor-resistant HIV1 bearing reverse transcriptase N119 (Y181C) mutation infected in human MT4 cells assessed as protection from virus-induced cytopathogenicity after 4 days by MTT assay; type: functional, organism-based; conditions: Human immunodeficiency virus 1, MT4, 96 h; procedure, shortened: as §1

SMILES | EC50 [1] | CC50 at 96 h [2] | selectivity ratio [3] | half-life [4] | EC50 [5] | EC50 [6] | EC50 [7] | EC50 [8] | EC50 [9]
O=c1ccn([C@H]2CC[C@@H](CO)O2)c(=O)[nH]1 | > 100000 nM | > 100 µM |  |  |  |  |  |  | 
Nc1ncnc2c1ncn2[C@H]1CC[C@@H](CO)O1 | 5200 nM | > 100 µM | > 19 |  |  |  |  |  | 
Cc1cn([C@H]2C[C@H](N=[N+]=[N-])[C@@H](COP(=O)(Oc3ccccc3)Oc3cncc(Cl)c3)O2)c(=O)[nH]c1=O (stereo not given in full) | 40 nM | 100 µM | 2500 | 1510 min | 10 nM | 1500 nM | 600 nM | 10 nM | 50 nM
Cc1cn([C@H]2C[C@H](N=[N+]=[N-])[C@@H](COP(=O)(Oc3ccc(Br)cc3)Oc3cccnc3)O2)c(=O)[nH]c1=O (stereo not given in full) | 30 nM | 94 µM | 3130 | 2660 min | 10 nM | 1800 nM | 500 nM | 20 nM | 50 nM
Cc1cn([C@H]2C[C@H](N=[N+]=[N-])[C@@H](COP(=O)(Oc3ccncc3)Oc3cccnc3)O2)c(=O)[nH]c1=O (stereo not given in full) | 20 nM | > 100 µM | > 5000 | 513 min | 7 nM | 2300 nM | 1200 nM | 10 nM | 10 nM
Cc1ccc(OP(=O)(OC[C@H]2O[C@@H](n3cc(C)c(=O)[nH]c3=O)C[C@@H]2N=[N+]=[N-])Oc2ccc(C)nc2)cn1 | 40 nM | > 100 µM | > 2500 | 1280 min | 10 nM | 800 nM | 400 nM | 30 nM | 50 nM
Cc1cn([C@H]2C[C@H](N=[N+]=[N-])[C@@H](COP(=O)(Oc3ccccc3)Oc3cccnc3Cl)O2)c(=O)[nH]c1=O (stereo not given in full) | 30 nM | ≥ 100 µM | > 3330 | 963 min | 10 nM | 1200 nM | 400 nM | 10 nM | 20 nM
Cc1cn([C@H]2C[C@H](N=[N+]=[N-])[C@@H](COP(=O)(Oc3ccc(C#N)cc3)Oc3cccnc3)O2)c(=O)[nH]c1=O (stereo not given in full) | 20 nM | 58 µM | 2900 | 173 min | 9 nM | 800 nM | 300 nM | 30 nM | 20 nM
Cc1ncccc1OP(=O)(OC[C@H]1O[C@@H](n2cc(C)c(=O)[nH]c2=O)C[C@@H]1N=[N+]=[N-])Oc1cccnc1C | 20 nM | > 100 µM | > 5000 | 1030 min | 10 nM | 800 nM | 200 nM | 20 nM | 30 nM
Cc1ncccc1OP(=O)(OC[C@H]1O[C@@H](n2cc(C)c(=O)[nH]c2=O)C[C@@H]1N=[N+]=[N-])Oc1ccccc1 (stereo not given in full) | 100 nM | > 100 µM | > 1000 | 4950 min | 60 nM | 4700 nM | 1600 nM | 90 nM | 80 nM
Cc1cn([C@H]2C[C@H](N=[N+]=[N-])[C@@H](COP(=O)(Oc3cccnc3)Oc3ccc(Cl)cc3Cl)O2)c(=O)[nH]c1=O (stereo not given in full) | 10 nM | > 100 µM | > 10000 | 396 min | 8 nM | 400 nM | 100 nM | 10 nM | 10 nM
Cc1cn([C@H]2C[C@H](N=[N+]=[N-])[C@@H](COP(=O)(Oc3cccnc3)Oc3cccnc3)O2)c(=O)[nH]c1=O | 10 nM | > 100 µM | > 10000 | 295 min | 3 nM | 700 nM | 100 nM | 10 nM | 10 nM
O=c1ccn([C@H]2CC[C@@H](COP(=O)(Oc3ccncc3)Oc3cccnc3)O2)c(=O)[nH]1 (stereo not given in full) | 14000 nM | > 100 µM | > 7 | 420 min | 5000 nM | > 100000 nM | ≥ 100000 nM | 7000 nM | 9000 nM
Cc1ccc(OP(=O)(OC[C@H]2O[C@@H](n3cc(C)c(=O)[nH]c3=O)C[C@@H]2N=[N+]=[N-])Oc2ccccc2)cn1 (stereo not given in full) | 90 nM | > 100 µM | > 1110 | 2660 min | 40 nM | 7000 nM | 1600 nM | 70 nM | 80 nM
Nc1ncnc2c1ncn2[C@H]1CC[C@@H](COP(=O)(Oc2ccccc2)Oc2cccnc2)O1 (stereo not given in full) | 23000 nM | > 100 µM | > 4 | 5330 min | 7000 nM | 42000 nM | 50000 nM | 16000 nM | 30000 nM
O=c1ccn([C@H]2CC[C@@H](COP(=O)(Oc3ccccc3)Oc3ccncc3)O2)c(=O)[nH]1 (stereo not given in full) | 3000 nM | > 100 µM | > 33 | 1610 min | 2000 nM | 60000 nM | 38000 nM | 2000 nM | 4000 nM
Cc1cn([C@H]2C[C@H](N=[N+]=[N-])[C@@H](COP(=O)(Oc3ccc(Cl)cc3)Oc3cccnc3)O2)c(=O)[nH]c1=O (stereo not given in full) | 30 nM | ≥ 100 µM | > 3330 | 3300 min | 10 nM | 1900 nM | 700 nM | 10 nM | 40 nM
O=c1ccn([C@H]2CC[C@@H](COP(=O)(Oc3ccccc3)Oc3cccnc3)O2)c(=O)[nH]1 (stereo not given in full) | 38000 nM | > 100 µM | > 2 | 3850 min | 11000 nM | > 100000 nM | > 100000 nM | 20000 nM | 30000 nM
Cc1cn([C@H]2C[C@H](N=[N+]=[N-])[C@@H](COP(=O)(Oc3ccccc3)Oc3cccnc3)O2)c(=O)[nH]c1=O (stereo not given in full) | 50 nM | > 100 µM | > 2000 | 3010 min | 20 nM | 2300 nM | 500 nM | 30 nM | 40 nM
Cc1cn([C@H]2C[C@H](N=[N+]=[N-])[C@@H](CO)O2)c(=O)[nH]c1=O [ZIDOVUDINE] |  | 60 µM | > 6000 |  | 10 nM | 600 nM | 100 nM | 10 nM | 10 nM
